Experiment [1] deals with Bacteria. Briefly: Inhibition of […] (unknown origin) using imipenem as substrate at 50 uM by spectrophotometric assay relative to control. The procedure, abridged: (§1)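 Reporter-substrate spectrophotometric assay in 50 mM HEPES pH 7.5. Imipenem 150 μM (final) hydrolysis followed as absorbance change at 300 nm, with and without 50 μM compound. Compounds dissolved in DMSO (100 mM stock) and diluted in reaction buffer. % inhibition = 100 − 100×(vi/v0). 5 mM EDTA served as inhibition control.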

In experiment [2] the test system is Bacteria. Description: Inhibition of IMP-1 (unknown origin) using imipenem as substrate at 50 uM by spectrophotometric assay relative to control. Summed up:
as §1

The nature of experiment [3]: Inhibition of […] (unknown origin) using imipenem as substrate by spectrophotometric assay relative to control. The arrangement: species or system Bacteria. The procedure, abridged:
(§2)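 Ki from a competitive model. Initial rates of hydrolysis of 150 μM imipenem (reporter substrate) measured spectrophotometrically in 50 mM HEPES pH 7.5 at varying inhibitor concentrations. v0/vi plotted against [I], and Ki = KM/[(KM+[S])·slope]. Assays run in triplicate.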

The test system of experiment [4] is Bacteria. Description: Inhibition of VIM-2 (unknown origin) using imipenem as substrate at 50 uM by spectrophotometric assay relative to control. The procedure, abridged: as §1
The subject of experiment [5] is Escherichia coli. Briefly: Synergistic antibacterial activity against Escherichia coli SI-004M assessed as meropenem MIC at 32 ug/ml after 24 hrs by two-fold serial dilution method. It is filed as functional. The note with it: dose 32 µg/ml. Summed up:
(§3)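 Meropenem MICs against NDM-1-producing clinical isolates, with or without inhibitor fixed at 32 μg/mL, by two-fold serial dilution in Mueller-Hinton broth. Inoculum 5×10^4 CFU/well, CLSI method. Inhibitor added before the antibiotic. Plates incubated 24 h at 35 °C and read visually. Done in triplicate.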

Experiment [6] relates to Klebsiella pneumoniae. Description: Synergistic antibacterial activity against Klebsiella pneumoniae SI-518 assessed as meropenem MIC at 32 ug/ml after 24 hrs by two-fold serial dilution method. In kind it is functional. The note with it: dose 32 µg/ml. The procedure, abridged: as §3
Experiment [7] relates to Escherichia coli. Briefly: Synergistic antibacterial activity against Escherichia coli SI-004M assessed as fold reduction in meropenem MIC at 32 ug/ml after 24 hrs by two-fold serial dilution method. In kind it is functional. The note with it: dose 32 µg/ml. The procedure, abridged:
as §3

Experiment [8] can be described thus: Inhibition of IMP-1 (unknown origin) using imipenem as substrate by spectrophotometric assay relative to control. The arrangement: species or system Bacteria. The procedure, abridged: as §2
The test system of experiment [9] is Klebsiella pneumoniae. Description: Synergistic antibacterial activity against Klebsiella pneumoniae SI-518 assessed as fold reduction in meropenem MIC at 32 ug/ml after 24 hrs by two-fold serial dilution method. In kind it is functional. The note with it: dose 32 µg/ml. The procedure, abridged:
as §3

Experiment [10] has as its system Klebsiella pneumoniae. Briefly: Antibacterial activity against Klebsiella pneumoniae SI-518 assessed as reduction in microbial growth after 24 hrs by two-fold serial dilution method. It is filed as functional. The procedure, abridged: (§4)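 NDM-1-producing clinical isolate; meropenem MIC measured without inhibitor and with a fixed 32 μg/mL inhibitor (in each well and in the diluent) over two-fold serial dilutions. Mueller-Hinton broth, 5×10^4 CFU/well inoculum, per CLSI. Incubated 35 °C for 24 h and read visually. Triplicate. Compounds from a DMSO stock diluted in medium.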

Experiment [11] deals with Escherichia coli. Briefly: Antibacterial activity against Escherichia coli SI-004M assessed as reduction in microbial growth after 24 hrs by two-fold serial dilution method. It is filed as functional. The procedure, abridged: as §4

For orientation: inhibition means the share of the control response that was lost under treatment. Higher therefore signals strong suppression. As usually defined, the Ki is a measure of affinity in units of concentration, obtained from inhibition or displacement. Usually MIC stands for the lowest concentration found to suppress growth.

As for `O=C(/C=C/c1ccc2c(c1)OCO2)c1ccccc1O`, in the experiment on Bacteria [1], the inhibition was less than 20%.
The same measure, in the same setting: under `O=C(/C=C/c1ccc(N2CCCCC2)cc1)c1ccccc1O` stands 35%.
For `O=C1/C(=C/c2ccc(N3CCCCC3)cc2)Oc2cc(O)cc(O)c21`, the results for the inhibition with Bacteria [1], with Bacteria [2] and in the experiment on Bacteria [4] were 74%, less than 20% and less than 20%, respectively. This molecule registered a Ki in [3] of 4.8 µM.
`Oc1cccc2ccc(/C=C/c3ccc4c(c3)OCO4)nc12`: the values for the inhibition in the experiment with Bacteria [1], with Bacteria [2] and in the experiment on Bacteria [4] were 93%, 79% and 26%, respectively.
As to `Oc1cccc2ccc(/C=C/c3ccccc3)nc12`, the values for the MIC in the experiment on Escherichia coli [5] and in the experiment on Klebsiella pneumoniae [6] were 1 µg/mL and 0.25 µg/mL, respectively. Also, the results for the “fold change (FC)” value in the experiment with Escherichia coli [7] and in the experiment with Klebsiella pneumoniae [9] were 64 and 256, respectively. Besides, the inhibition in the experiment with Bacteria [1] amounted to 95%; in the experiment on Bacteria [2], 84%; in the experiment on Bacteria [4], 37%. The Ki worked out at 4.7 µM in experiment [8] and 2.2 µM in experiment [3].
For `Oc1cccc2ccc(CCc3ccccc3)nc12`, the inhibition was 85% in the experiment on Bacteria [1], 76% in the experiment with Bacteria [2] and 28% in the experiment on Bacteria [4].
For the molecule `O=C1/C(=C/c2ccc(O)c(O)c2)Cc2cc(O)cc(O)c21`, the inhibition with Bacteria [1] is 77%; with Bacteria [2], 23%; in the experiment on Bacteria [4] it was less than 20%. Also, in experiment [3], the Ki was 4.1 µM.
Molecule `O=C(/C=C/c1ccc(N2CCOCC2)cc1)c1ccccc1O` displayed an inhibition with Bacteria [1] of 24%.
`C[C@@H](O)[C@H]1C(=O)N2C(C(=O)O)=C(S[C@@H]3CN[C@H](C(=O)N(C)C)C3)[C@H](C)[C@H]12` [MEROPENEM]: the MIC in the experiment on Klebsiella pneumoniae [10] and in the experiment on Escherichia coli [11] was 64 µg/mL in each case.
In the experiment with Bacteria [1], `CCCCOc1ccc(/C=C2\Oc3cc(O)cc(O)c3C2=O)c(O)c1` came in with an inhibition of 46%.
As to `Oc1cccc2ccc(CCc3ccc4c(c3)OCO4)nc12`, the MIC with Escherichia coli [5] and with Klebsiella pneumoniae [6] was 64 µg/mL each time. Further, the inhibition with Bacteria [1] stood at 90%; with Bacteria [2], 71%; in the experiment on Bacteria [4], 38%. The molecule also returned a Ki in experiment [3] of 1.1 µM.

The values above are taken from ChEMBL document CHEMBL5113498, “A fragment-based drug discovery strategy applied to the identification of NDM-1 β-lactamase inhibitors” (Eur J Med Chem, 2022).
